Data from ChEMBL document CHEMBL1125274, “Persistent binding of fatty acyl derivatives of naltrexamine to opioid receptors” (J Med Chem, 1991).

Columns and labels:
[1] = biological target: T1, Opioid receptor (Mus musculus) (UniProt P42866+P32300+P33534); assay: (§1) Inhibition of [3H]dihydromorphine binding to mouse brain membranes as percentage of Opioid receptor occupancy
[2] = biological target: T1, Opioid receptor (Mus musculus); assay: as §1; remark: listed apart in the source
[3] = biological target: T1, Opioid receptor (Mus musculus); assay: Binding to mouse brain membranes expressed as percentage of Opioid receptors occupancy determined from difference in specific binding of [3H]dihydromorphine obtained after 10 wash procedures; settings: Membrane
In short: (§2)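 Male mouse brain (minus cerebellum) membranes in pH 7.4 Hepes buffer are exposed to ligand for 30 min at 25 °C, then centrifuged and washed 10 times (resuspended in Hepes, 10 min at 37 °C, recentrifuged). Pellets are labelled with 2 nM final [3H]dihydromorphine for 20 min at 25 °C; 1 µM naltrexone defines nonspecific binding. Occupancy is the loss of specific binding versus a ligand-free control treated identically, counted by scintillation. Mean ± SD of triplicates.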

[4] = biological target: T1, Opioid receptor (Mus musculus); assay: Binding to mouse brain membranes expressed as percentage of Opioid receptors occupancy determined from difference in specific binding of [3H]dihydromorphine obtained prewashed.; settings: Membrane
In short: (§3)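 Applies to membranes washed before ligand exposure. Mouse brain membranes in Hepes buffer pH 7.4 are incubated with ligand for 30 min at 25 °C. Occupancy is taken from the reduction in specific binding of [3H]dihydromorphine (2 nM final, 20 min at 25 °C; nonspecific binding with 1 µM naltrexone) versus a ligand-free control. Mean ± SD of triplicates.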

[5] = biological target: T1, Opioid receptor (Mus musculus); assay: Binding to mouse brain membranes expressed as percentage of receptor occupancy determined from difference in specific binding of [3H]dihydromorphine obtained after 3 wash procedures.; settings: Membrane
In short: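 Mouse forebrain membranes in Hepes buffer, pH 7.4, are incubated with ligand for 30 min at 25 °C, then given 3 wash cycles, each a 10 min resuspension at 37 °C followed by centrifugation. Residual occupancy is measured with 2 nM [3H]dihydromorphine (20 min, 25 °C; nonspecific binding with 1 µM naltrexone) as the drop in specific binding relative to a washed control without ligand. Mean ± SD, triplicate.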

[6] = biological target: T1, Opioid receptor (Mus musculus); assay: Binding to mouse brain membranes expressed as percentage of receptor occupancy determined from difference in specific binding of [3H]dihydromorphine obtained after 10 wash procedures.; settings: Membrane; in short: as §2
[7] = biological target: T1, Opioid receptor (Mus musculus); assay: Binding to mouse brain membranes expressed as percentage of receptor occupancy determined from difference in specific binding of [3H]dihydromorphine obtained after 5 wash procedures.; settings: Membrane
In short: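 Ligand pretreatment of male mouse brain membranes runs 30 min at 25 °C, followed by 5 washes in Hepes buffer pH 7.4 (10 min at 37 °C each, then recentrifuged). Specific binding of 2 nM [3H]dihydromorphine (20 min at 25 °C, minus binding with 1 µM naltrexone) is compared with an identically washed ligand-free control to give percent occupancy. Triplicate, mean ± SD.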

[8] = biological target: T1, Opioid receptor (Mus musculus); assay: Binding to mouse brain membranes expressed as percentage of receptor occupancy determined from difference in specific binding of [3H]dihydromorphine obtained prewashed.; settings: Membrane; in short: as §3

T1 sequence (P32300 whole entry, looked up): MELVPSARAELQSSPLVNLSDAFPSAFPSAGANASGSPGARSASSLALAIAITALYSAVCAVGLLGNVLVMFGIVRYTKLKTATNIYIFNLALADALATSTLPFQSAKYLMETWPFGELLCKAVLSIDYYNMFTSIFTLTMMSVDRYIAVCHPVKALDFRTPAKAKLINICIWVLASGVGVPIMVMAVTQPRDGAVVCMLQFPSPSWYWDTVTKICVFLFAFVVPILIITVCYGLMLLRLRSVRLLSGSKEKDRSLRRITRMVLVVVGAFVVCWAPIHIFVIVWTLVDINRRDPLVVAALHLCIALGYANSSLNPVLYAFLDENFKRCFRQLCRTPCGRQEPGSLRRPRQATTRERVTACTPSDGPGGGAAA
T1 sequence (P33534 whole entry, looked up): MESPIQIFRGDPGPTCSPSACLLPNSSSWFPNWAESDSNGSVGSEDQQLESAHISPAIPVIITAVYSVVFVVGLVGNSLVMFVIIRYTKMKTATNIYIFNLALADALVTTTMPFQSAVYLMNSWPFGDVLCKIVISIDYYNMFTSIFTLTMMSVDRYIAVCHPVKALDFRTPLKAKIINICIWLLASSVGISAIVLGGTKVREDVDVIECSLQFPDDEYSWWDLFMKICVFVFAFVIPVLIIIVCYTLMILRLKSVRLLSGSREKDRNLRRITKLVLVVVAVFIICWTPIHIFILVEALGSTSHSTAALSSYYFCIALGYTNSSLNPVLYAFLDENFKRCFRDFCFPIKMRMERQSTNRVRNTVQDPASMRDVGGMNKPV
T1 sequence (P42866 whole entry, looked up): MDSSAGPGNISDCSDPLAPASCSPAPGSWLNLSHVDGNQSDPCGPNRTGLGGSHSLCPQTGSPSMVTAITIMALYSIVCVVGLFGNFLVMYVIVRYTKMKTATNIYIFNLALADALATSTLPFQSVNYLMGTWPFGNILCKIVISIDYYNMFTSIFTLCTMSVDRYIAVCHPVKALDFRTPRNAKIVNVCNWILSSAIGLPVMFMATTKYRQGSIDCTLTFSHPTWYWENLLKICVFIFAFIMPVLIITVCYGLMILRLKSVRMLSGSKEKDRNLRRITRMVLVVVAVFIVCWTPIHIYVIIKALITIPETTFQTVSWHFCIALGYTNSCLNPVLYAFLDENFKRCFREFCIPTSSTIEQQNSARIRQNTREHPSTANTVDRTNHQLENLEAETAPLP

SMILES	Receptor occupancy [1] [%]	Receptor occupancy [2] [%]	Receptor occupancy [3] [%]	Receptor occupancy [4] [%]	Receptor occupancy [5] [%]	Receptor occupancy [6] [%]	Receptor occupancy [7] [%]	Receptor occupancy [8] [%]
CCCCCCCCCCCCCCCC(=O)NN[C@@H]1CC[C@@]2(O)[C@H]3Cc4ccc(O)c5c4[C@@]2(CCN3CC2CC2)[C@H]1O5	2	33						
CC/C=C/C/C=C/C/C=C/CCCCCCCC(=O)N[C@H]1CC[C@@]2(O)[C@H]3Cc4ccc(O)c5c4[C@@]2(CCN3CC2CC2)[C@H]1O5	89	94	84	69				
Oc1ccc2c3c1O[C@H]1/C(=N\N=C4/CC[C@@]5(O)[C@H]6Cc7ccc(O)c8c7[C@@]5(CCN6CC5CC5)[C@H]4O8)CC[C@@]4(O)[C@@H](C2)N(CC2CC2)CC[C@]314					35	2	-1	
CCCCCCCCCCCCCCCCCC(=O)NN[C@@H]1CC[C@@]2(O)[C@H]3Cc4ccc(O)c5c4[C@@]2(CCN3CC2CC2)[C@H]1O5	4	38						
CCCCCCCC/C=C/CCCCCCCC(=O)N[C@H]1CC[C@@]2(O)[C@H]3Cc4ccc(O)c5c4[C@@]2(CCN3CC2CC2)[C@H]1O5	54	98	21	42				
CCCCC/C=C/C/C=C/CCCCCCCC(=O)N[C@H]1CC[C@@]2(O)[C@H]3Cc4ccc(O)c5c4[C@@]2(CCN3CC2CC2)[C@H]1O5	93	93	46	73				
CC/C=C/C/C=C/C/C=C/CCCCCCCC(=O)N[C@@H]1CC[C@@]2(O)[C@H]3Cc4ccc(O)c5c4[C@@]2(CCN3CC2CC2)[C@H]1O5	95	92	86	85				
CC(=O)N[C@@H]1CC[C@@]2(O)[C@H]3Cc4ccc(O)c5c4[C@@]2(CCN3CC2CC2)[C@H]1O5					4			
CCCCCCCCCCCCCCCC(=O)N[C@@H]1CC[C@@]2(O)[C@H]3Cc4ccc(O)c5c4[C@@]2(CCN3CC2CC2)[C@H]1O5	58	93	2	38				
CCCCC/C=C/C/C=C/CCCCCCCC(=O)N[C@@H]1CC[C@@]2(O)[C@H]3Cc4ccc(O)c5c4[C@@]2(CCN3CC2CC2)[C@H]1O5	96	94	53	84				
CCCCCCCCCCCCCCCCCC(=O)N[C@H]1CC[C@@]2(O)[C@H]3Cc4ccc(O)c5c4[C@@]2(CCN3CC2CC2)[C@H]1O5	42	77	6	18				
CCCCCCCCCCCCCCCC(=O)N[C@H]1CC[C@@]2(O)[C@H]3Cc4ccc(O)c5c4[C@@]2(CCN3CC2CC2)[C@H]1O5					85	3	35	24
CC/C=C/C/C=C/C/C=C/CCCCCCCC(=O)NN[C@@H]1CC[C@@]2(O)[C@H]3Cc4ccc(O)c5c4[C@@]2(CCN3CC2CC2)[C@H]1O5	46	93	38					
CC(=O)N[C@H]1CC[C@@]2(O)[C@H]3Cc4ccc(O)c5c4[C@@]2(CCN3CC2CC2)[C@H]1O5					2			
CCCCCCCC/C=C/CCCCCCCC(=O)N[C@@H]1CC[C@@]2(O)[C@H]3Cc4ccc(O)c5c4[C@@]2(CCN3CC2CC2)[C@H]1O5	93	95	32	64				
CCCCCCCCCCCCCCCCCC(=O)N[C@@H]1CC[C@@]2(O)[C@H]3Cc4ccc(O)c5c4[C@@]2(CCN3CC2CC2)[C@H]1O5	48	89	2	34				
